Columns and labels:
Format in all cases: functional
Set-up in all cases: scale not given: the % may be the effect or the level left
HCT-116 = assay: Growth inhibition of human HCT116 cells assessed tumor cell growth at 10^-5 M
Summary of the method: (§1)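 NCI 60-human-tumor-cell-line panel screen. Each compound was tested at a single concentration of 10^-5 M, and percent growth of tumor cells was recorded for each cell line. Growth inhibition was expressed from these percent-growth values.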

MCF7 = assay: Growth inhibition of human MCF7 cells assessed tumor cell growth at 10^-5 M; summary of the method: as §1
PC-3 = assay: Growth inhibition of human PC3 cells assessed tumor cell growth at 10^-5 M; summary of the method: as §1
LOX IMVI = assay: Growth inhibition of human LOXIMVI cells assessed tumor cell growth at 10^-5 M; summary of the method: as §1
BT-549 = assay: Growth inhibition of human BT549 cells assessed tumor cell growth at 10^-5 M; summary of the method: as §1
ACHN = assay: Growth inhibition of human ACHN cells assessed tumor cell growth at 10^-5 M; summary of the method: as §1
NCI-H322M = assay: Growth inhibition of human NCI-H322M cells assessed tumor cell growth at 10^-5 M; summary of the method: as §1
IGROV-1 = assay: Growth inhibition of human IGROV1 cells assessed tumor cell growth at 10^-5 M; summary of the method: as §1
SK-MEL-5 = assay: Growth inhibition of human SK-MEL-5 cells assessed tumor cell growth at 10^-5 M; summary of the method: as §1
HCT-15 = assay: Growth inhibition of human HCT15 cells assessed tumor cell growth at 10^-5 M; summary of the method: as §1
CAKI-1 = assay: Growth inhibition of human Caki1 cells assessed tumor cell growth at 10^-5 M; summary of the method: as §1
HL-60(TB) = assay: Growth inhibition of human HL-60(TB) cells assessed tumor cell growth at 10^-5 M
Summary of the method: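 HL-60(TB), part of the 60-line panel, tested at a single concentration of 10^-5 M. The read-out is percent tumor cell growth relative to untreated growth.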

HOP-92 = assay: Growth inhibition of human HOP92 cells assessed tumor cell growth at 10^-5 M; summary of the method: as §1
SF-268 = assay: Growth inhibition of human SF268 cells assessed tumor cell growth at 10^-5 M; summary of the method: as §1
HOP-62 = assay: Growth inhibition of human HOP62 cells assessed tumor cell growth at 10^-5 M; summary of the method: as §1
OVCAR-4 = assay: Growth inhibition of human OVCAR4 cells assessed tumor cell growth at 10^-5 M; summary of the method: as §1
HCC 2998 = assay: Growth inhibition of human HCC2998 cells assessed tumor cell growth at 10^-5 M; summary of the method: as §1
[1] = Growth inhibition of human […] cells assessed tumor cell growth at 10^-5 M; summary of the method: as §1
SK-MEL-2 = assay: Growth inhibition of human SK-MEL-2 cells assessed tumor cell growth at 10^-5 M; summary of the method: as §1
SF-539 = assay: Growth inhibition of human SF539 cells assessed tumor cell growth at 10^-5 M; summary of the method: as §1
K562 = assay: Growth inhibition of human K562 cells assessed tumor cell growth at 10^-5 M; summary of the method: as §1
SN12C = assay: Growth inhibition of human SN12C cells assessed tumor cell growth at 10^-5 M; summary of the method: as §1
MDA-MB-231 = assay: Growth inhibition of human MDA-MB-231 cells assessed tumor cell growth at 10^-5 M; summary of the method: as §1
SNB-19 = assay: Growth inhibition of human SNB19 cells assessed tumor cell growth at 10^-5 M
Summary of the method: (§2)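 Single-dose screen at 10^-5 M across the 60 human tumor cell line panel, run to NCI standards. The value is the percent growth of each cell line in the presence of compound. Compounds active at this dose moved on to five-concentration testing (10^-4 to 10^-8 M).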

SK-MEL-28 = assay: Growth inhibition of human SK-MEL-28 cells assessed tumor cell growth at 10^-5 M; summary of the method: as §1
NCI-H522 = assay: Growth inhibition of human NCI-H522 cells assessed tumor cell growth at 10^-5 M; summary of the method: as §1
TK-10 = assay: Growth inhibition of human TK10 cells assessed tumor cell growth at 10^-5 M; summary of the method: as §2
NCI-H23 = assay: Growth inhibition of human NCI-H23 cells assessed tumor cell growth at 10^-5 M; summary of the method: as §1
HT-29 = assay: Growth inhibition of human HT-29 cells assessed tumor cell growth at 10^-5 M; summary of the method: as §1
A498 = assay: Growth inhibition of human A498 cells assessed tumor cell growth at 10^-5 M; summary of the method: as §1
M14 = assay: Growth inhibition of human M14 cells assessed tumor cell growth at 10^-5 M; summary of the method: as §1
UACC-257 = assay: Growth inhibition of human UACC257 cells assessed tumor cell growth at 10^-5 M; summary of the method: as §2
MDA-MB-435 = assay: Growth inhibition of human MDA-MB-435 cells assessed tumor cell growth at 10^-5 M; summary of the method: as §1
NCI/ADR-RES = assay: Growth inhibition of human NCI/ADR-RES cells assessed tumor cell growth at 10^-5 M; summary of the method: as §1
SNB-75 = assay: Growth inhibition of human SNB75 cells assessed tumor cell growth at 10^-5 M; summary of the method: as §2
EKVX = assay: Growth inhibition of human EKVX cells assessed tumor cell growth at 10^-5 M; summary of the method: as §1
T47D = assay: Growth inhibition of human T47D cells assessed tumor cell growth at 10^-5 M; summary of the method: as §2
UACC-62 = assay: Growth inhibition of human UACC62 cells assessed tumor cell growth at 10^-5 M; summary of the method: as §2
DU-145 = assay: Growth inhibition of human DU145 cells assessed tumor cell growth at 10^-5 M; summary of the method: as §1
COLO 205 = assay: Growth inhibition of human COLO205 cells assessed tumor cell growth at 10^-5 M; summary of the method: as §1
Malme-3M = assay: Growth inhibition of human MALME-3M cells assessed tumor cell growth at 10^-5 M; summary of the method: as §1
OVCAR-5 = assay: Growth inhibition of human OVCAR5 cells assessed tumor cell growth at 10^-5 M; summary of the method: as §1
786-0 = assay: Growth inhibition of human 786-0 cells assessed tumor cell growth at 10^-5 M; summary of the method: as §1
CCRF-CEM = assay: Growth inhibition of human CCRF-CEM cells assessed tumor cell growth at 10^-5 M; summary of the method: as §1
MDA-MB-468 = assay: Growth inhibition of human MDA-MB-468 cells assessed tumor cell growth at 10^-5 M; summary of the method: as §1
SF-295 = assay: Growth inhibition of human SF295 cells assessed tumor cell growth at 10^-5 M; summary of the method: as §1
KM12 = assay: Growth inhibition of human KM12 cells assessed tumor cell growth at 10^-5 M; summary of the method: as §1
A549 = assay: Growth inhibition of human A549 cells assessed tumor cell growth at 10^-5 M; summary of the method: as §1
NCI-H460 = assay: Growth inhibition of human NCI-H460 cells assessed tumor cell growth at 10^-5 M; summary of the method: as §1
OVCAR-3 = assay: Growth inhibition of human OVCAR3 cells assessed tumor cell growth at 10^-5 M; summary of the method: as §1
UO-31 = assay: Growth inhibition of human UO31 cells assessed tumor cell growth at 10^-5 M; summary of the method: as §2
RXF 393 = assay: Growth inhibition of human RXF393 cells assessed tumor cell growth at 10^-5 M; summary of the method: as §1
OVCAR-8 = assay: Growth inhibition of human OVCAR8 cells assessed tumor cell growth at 10^-5 M; summary of the method: as §1
[2] = Growth inhibition of human Hs 578T cells assessed tumor cell growth at 10^-5 M; summary of the method: as §1
SW-620 = assay: Growth inhibition of human SW620 cells assessed tumor cell growth at 10^-5 M; summary of the method: as §2
SK-OV-3 = assay: Growth inhibition of human SKOV3 cells assessed tumor cell growth at 10^-5 M; summary of the method: as §1
MOLT-4 = assay: Growth inhibition of human MOLT4 cells assessed tumor cell growth at 10^-5 M; summary of the method: as §1
NCI-H226 = assay: Growth inhibition of human NCI-H226 cells assessed tumor cell growth at 10^-5 M; summary of the method: as §1
U-251 = assay: Growth inhibition of human U251 cells assessed tumor cell growth at 10^-5 M; summary of the method: as §2
SR = assay: Growth inhibition of human SR cells assessed tumor cell growth at 10^-5 M; summary of the method: as §2

For Cc1ccc(S(=O)(=O)n2cc(/C=C3\C(=O)Nc4ccccc43)c3ccccc32)cc1, the Activity (HCT-116) was 92.5%, the Activity (MCF7) was 56.6% and the Activity (PC-3) was 92.8%. For the same compound, the Activity (LOX IMVI) was 82.7%, the Activity (BT-549) was 97.5% and the Activity (ACHN) was 82.2%. It also gave an Activity (NCI-H322M) of 106.5%, an Activity (IGROV-1) of 73% and an Activity (SK-MEL-5) of 84.9%. For the same compound, the Activity (HCT-15) was 79.5%, the Activity (CAKI-1) was 53.7% and the Activity (HL-60(TB)) was 100.6%. It also gave an Activity (HOP-92) of 67.4%, an Activity (SF-268) of 88.4% and an Activity (HOP-62) of 98.5%. For the same compound, the Activity (OVCAR-4) was 70.1%, the Activity (HCC 2998) was 98.6% and the Activity [1] was 80.7%. It also gave an Activity (SK-MEL-2) of 86.6%, an Activity (SF-539) of 93.1% and an Activity (K562) of 85%. For the same compound, the Activity (SN12C) was 88.3%, the Activity (MDA-MB-231) was 66.4% and the Activity (SNB-19) was 85.2%. It also gave an Activity (SK-MEL-28) of 86.8%, an Activity (NCI-H522) of 111.2% and an Activity (TK-10) of 117.8%. For the same compound, the Activity (NCI-H23) was 89.8%, the Activity (HT-29) was 104.5% and the Activity (A498) was 102%. For the same compound, the Activity (M14) was 96%, the Activity (UACC-257) was 84% and the Activity (MDA-MB-435) was 93.2%. The Activity (NCI/ADR-RES) was 92.1%, the Activity (SNB-75) was 73.4% and the Activity (EKVX) was 93.8%. It also gave an Activity (T47D) of 77.3%, an Activity (UACC-62) of 64% and an Activity (DU-145) of 101.5%. The Activity (COLO 205) was 54.4%, the Activity (Malme-3M) was 111% and the Activity (OVCAR-5) was 87.3%. It also gave an Activity (786-0) of 99.7%, an Activity (CCRF-CEM) of 95.6% and an Activity (MDA-MB-468) of 117.2%. It also gave an Activity (SF-295) of 97.1%, an Activity (KM12) of 97% and an Activity (A549) of 88.2%. For the same compound, the Activity (NCI-H460) was 97.3%, the Activity (OVCAR-3) was 83.7% and the Activity (UO-31) was 60.9%. The Activity (RXF 393) was 97.6%, the Activity (OVCAR-8) was 91.2% and the Activity [2] was 92.2%. For the same compound, the Activity (SW-620) was 103%, the Activity (SK-OV-3) was 99.1% and the Activity (MOLT-4) was 95.7%. For the same compound, the Activity (NCI-H226) was 86.3% and the Activity (U-251) was 86.4%.
Work on O=C1/C(=C\c2cn(Cc3ccccc3)c3ccccc23)c2ccccc2N1Cc1ccccc1 yielded an Activity (HCT-116) of 64.7%, an Activity (MCF7) of 3.6% and an Activity (PC-3) of 80.8%. The Activity (LOX IMVI) was 84%, the Activity (ACHN) was 85.4% and the Activity (NCI-H322M) was 103.8%. It also gave an Activity (IGROV-1) of 66.8%, an Activity (SK-MEL-5) of 84.4% and an Activity (HCT-15) of 77.7%. The Activity (CAKI-1) was 72%, the Activity (HL-60(TB)) was 103.6% and the Activity (SF-268) was 92.3%. For the same compound, the Activity (HOP-62) was 90.9%, the Activity (OVCAR-4) was 84.4% and the Activity [1] was 76.9%. For the same compound, the Activity (SK-MEL-2) was 86.4%, the Activity (SF-539) was 94.7% and the Activity (K562) was 95.2%. It also gave an Activity (SN12C) of 104%, an Activity (MDA-MB-231) of 100.6% and an Activity (SNB-19) of 106.1%. The Activity (SK-MEL-28) was 104.8%, the Activity (NCI-H522) was 31.8% and the Activity (TK-10) was 85.3%. For the same compound, the Activity (NCI-H23) was 88.6%, the Activity (HT-29) was 90% and the Activity (A498) was 96.6%. It also gave an Activity (M14) of 96.6%, an Activity (MDA-MB-435) of 110.5% and an Activity (NCI/ADR-RES) of 92%. It also gave an Activity (SNB-75) of 89.5%, an Activity (EKVX) of 85.2% and an Activity (T47D) of 57%. It also gave an Activity (UACC-62) of 82.6%, an Activity (DU-145) of 100.2% and an Activity (COLO 205) of 89.8%. For the same compound, the Activity (Malme-3M) was 121.4%, the Activity (SR) was 96.6% and the Activity (OVCAR-5) was 106.7%. It also gave an Activity (786-0) of 99.1%, an Activity (MDA-MB-468) of 46.6% and an Activity (SF-295) of 108.8%. The Activity (KM12) was 87.9%, the Activity (A549) was 81.6% and the Activity (NCI-H460) was 88.6%. It also gave an Activity (OVCAR-3) of 84.3%, an Activity (UO-31) of 82.3% and an Activity (RXF 393) of 73.5%. It also gave an Activity (OVCAR-8) of 88.9%, an Activity [2] of 96% and an Activity (SW-620) of 97.1%. The Activity (SK-OV-3) was 92.4%, the Activity (MOLT-4) was 98.9% and the Activity (U-251) was 92.9%.
